# The source made the active and inactive calls. The rule behind the calls is not given here.
# Assays:
# [1] = Toxicity against Balb-c nu/nu mouse xenografted with human PC-9 cells expressing EGFR-C797S/T790M/del19 mutant assessed as change in body weight at 75 mg/kg, po administered for 60 days and measured twice weekly in presence of panitumumab; type: organism-based; settings: in vivo, 1440 h, time 60 day
# How it was run: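 Mice bearing subcutaneous PC9 triple-mutant tumours in Balb-c nu/nu hosts were randomized at ~200 mm³. […] Body weights were taken twice weekly, N=6 per group.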
# BaF3 [2] = experiment: Inhibition of EGFR-del19 mutant in mouse BaF3 cells assessed as inhibition of Akt phosphorylation at 10 to 1000 nM incubated for 6 hrs by Western blotting analysis; type: cell-based; settings: dose 10-1000 nM
# How it was run: (§1)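 Ba/F3 cells carrying the stated EGFR mutant were made IL-3-independent after 1 week of 7 µM blasticidin selection. They were grown in low-glucose DMEM with 10% FBS and exposed to inhibitor for 6 h. Cells were washed in cold PBS, lysed in SDS buffer (100 mM Tris, 1% SDS, 10% glycerol) and boiled 5 min. Protein was measured by BCA, run on SDS-PAGE, transferred to PVDF, blocked in 5% BSA or milk/TBS-T, and immunoblotted.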
# PC-9 [3] = experiment: Anti-tumor activity against human PC-9 cells expressing EGFR-C797S/T790M/del19 mutant xenografted in Balb-c nu/nu mouse assessed as prolonged survival at 75 mg/kg, po administered for 60 days and measured twice weekly in presence of panitumumab; type: functional, organism-based; settings: time 60.0 day
# How it was run: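 PC9 EGFR-C797S/T790M/del19 xenografts in Balb-c nu/nu mice, randomized at ~200 mm³. […] Tumour volume 0.5×length×width² measured twice weekly. Survival by Kaplan-Meier. N = 6. Mann-Whitney U test at days 16 and 23.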
# [4] = tested on: Epidermal growth factor receptor (Homo sapiens), P00533 [UNDEFINED MUTATION]; settings: MGH121, dose 500.0 nM, time 48.0 hrs
# Chain of Epidermal growth factor receptor (Homo sapiens), P00533 [UNDEFINED MUTATION] (P00533 whole entry, looked up, stated change not applied): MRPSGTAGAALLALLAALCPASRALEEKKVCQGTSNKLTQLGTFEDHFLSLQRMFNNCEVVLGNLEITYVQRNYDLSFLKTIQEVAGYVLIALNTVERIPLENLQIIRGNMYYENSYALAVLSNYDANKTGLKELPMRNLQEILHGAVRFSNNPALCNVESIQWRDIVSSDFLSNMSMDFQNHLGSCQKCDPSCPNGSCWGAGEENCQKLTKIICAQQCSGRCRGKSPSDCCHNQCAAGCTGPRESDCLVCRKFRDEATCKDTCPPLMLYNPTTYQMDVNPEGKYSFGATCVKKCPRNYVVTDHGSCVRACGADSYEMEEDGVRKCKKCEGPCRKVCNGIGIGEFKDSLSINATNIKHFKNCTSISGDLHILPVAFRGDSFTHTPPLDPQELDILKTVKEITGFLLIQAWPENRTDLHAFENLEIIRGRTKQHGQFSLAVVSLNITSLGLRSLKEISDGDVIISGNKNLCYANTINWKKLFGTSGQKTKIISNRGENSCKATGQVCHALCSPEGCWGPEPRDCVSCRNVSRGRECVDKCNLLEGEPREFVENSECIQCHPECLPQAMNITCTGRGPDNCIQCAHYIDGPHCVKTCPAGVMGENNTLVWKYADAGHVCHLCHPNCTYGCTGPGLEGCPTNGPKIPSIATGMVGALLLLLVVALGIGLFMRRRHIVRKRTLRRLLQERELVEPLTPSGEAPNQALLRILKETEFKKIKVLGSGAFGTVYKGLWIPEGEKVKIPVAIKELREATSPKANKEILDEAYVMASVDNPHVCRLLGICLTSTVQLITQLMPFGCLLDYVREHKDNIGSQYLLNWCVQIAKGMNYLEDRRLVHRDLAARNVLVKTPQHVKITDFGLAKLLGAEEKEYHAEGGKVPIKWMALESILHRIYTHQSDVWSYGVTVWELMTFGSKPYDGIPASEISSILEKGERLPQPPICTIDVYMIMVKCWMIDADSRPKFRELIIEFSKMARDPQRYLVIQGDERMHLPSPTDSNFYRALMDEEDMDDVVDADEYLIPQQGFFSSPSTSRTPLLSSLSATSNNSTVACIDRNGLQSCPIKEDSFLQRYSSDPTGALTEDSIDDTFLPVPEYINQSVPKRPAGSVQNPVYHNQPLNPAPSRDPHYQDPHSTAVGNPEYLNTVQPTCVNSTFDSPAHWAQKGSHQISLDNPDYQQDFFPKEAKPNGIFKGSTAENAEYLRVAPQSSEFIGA
# BaF3 [5] = settings: Mus musculus, dose 30-1000 nM, time 6.0 hrs
# BaF3 [6] = settings: Mus musculus, dose 10-1000 nM, time 6.0 hrs
# [7] = Toxicity against SCID-beige mouse xenografted with human MGH121 cells expressing EGFR-C797S/T790M/del19 mutant assessed as change in body weight at 75 mg/kg, po administered for 40 days and measured twice weekly in presence of cetuximab; type: organism-based; settings: in vivo, 960 h, time 40 day
# How it was run: (§2)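 SCID-beige mice with subcutaneous MGH121-res2 implants were randomized to vehicle or treatment at a mean tumour volume of ~200 mm³. […] Body weight was measured twice weekly, N=6 per group.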
# BaF3 [8] = experiment: Inhibition of EGFR-C797S/T790M/del19 mutant in mouse BaF3 cells assessed as reduction in ERK phosphorylation incubated for 6 hrs by Western blotting analysis; type: cell-based
# PC-9 [9] = experiment: Inhibition of EGFR T790M/del19 mutant in human PC-9 cells assessed as reduction in S6 phosphorylation at 10 to 1000 nM by Western blotting analysis; type: cell-based; settings: dose 10-1000 nM
# A549 = experiment: Anticancer activity against KRAS-mutated human A549 cells assessed as reduction in cell viability at 1 to 10000 nM incubated for 72 hrs by CellTiter-Glo assay; type: functional, cell-based; settings: dose 1-10000 nM
# BaF3 [10] = settings: Mus musculus, dose 10-1000 nM, time 6.0 hrs; remark: listed apart in the source
# BaF3 [11] = experiment: Inhibition of EGFR-T790M/del19 mutant in mouse BaF3 cells assessed as inhibition of ERK phosphorylation at 10 to 1000 nM incubated for 6 hrs by Western blotting analysis; type: cell-based; settings: dose 10-1000 nM; how it was run: as §1
# [12] = tested on: Epidermal growth factor receptor (Homo sapiens), P00533 [UNDEFINED MUTATION]; settings: PC-9, dose 10-1000 nM
# BaF3 [13] = experiment: Inhibition of EGFR-del19 mutant in mouse BaF3 cells assessed as inhibition of S6 phosphorylation at 10 to 1000 nM incubated for 6 hrs by Western blotting analysis; type: cell-based; settings: dose 10-1000 nM; how it was run: as §1
# [14] = Toxicity against SCID-beige mouse xenografted with human MGH121 cells expressing EGFR-C797S/T790M/del19 mutant assessed as change in body weight at 75 mg/kg, po administered for 40 days and measured twice weekly; type: organism-based; settings: in vivo, 960 h, time 40 day; how it was run: as §2
# [15] = tested on: Epidermal growth factor receptor (Homo sapiens), P00533 [UNDEFINED MUTATION]; settings: PC-9, dose 10-1000 nM; remark: listed apart in the source
# PC-9 [16] = settings: Homo sapiens, dose 75.0 mg/kg, route po, time 15.0 day
# [17] = tested on: Epidermal growth factor receptor (Homo sapiens), P00533 [UNDEFINED MUTATION]; settings: PC-9, dose 10-1000 nM; remark: listed apart in the source
# BaF3 [18] = experiment: Inhibition of EGFR-T790M/del19 mutant in mouse BaF3 cells assessed as inhibition of EGFR phosphorylation at 10 to 1000 nM incubated for 6 hrs by Western blotting analysis; type: cell-based; settings: dose 10-1000 nM; how it was run: as §1
# MGH121 = experiment: Anti-tumor activity against human MGH121 cells expressing EGFR-C797S/T790M/del19 mutant xenografted in SCID-beige mouse assessed as tumor shrinkage at 75 mg/kg, po administered for 40 days and measured twice weekly in presence of cetuximab; type: functional, organism-based; settings: time 40.0 day
# How it was run: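 MGH121-res2 cells (EGFR-C797S/T790M/del19) implanted s.c. in SCID-beige mice. Randomized at mean tumour ~200 mm³. […] Tumour volume 0.5×length×width² and body weight measured twice weekly. N = 6, mean ± s.d. Mann-Whitney U test on day 42.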
# BaF3 [19] = experiment: Inhibition of EGFR-C797S/T790M/L858R mutant in mouse BaF3 cells assessed as inhibition of S6 phosphorylation at 10 to 1000 nM incubated for 6 hrs by Western blotting analysis; type: cell-based; settings: dose 10-1000 nM
# How it was run: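 Ba/F3 cells expressing EGFR-L858R-series mutants treated with inhibitors for 6 h. SDS lysates quantified by BCA, run on SDS-PAGE and blotted to PVDF. Probed for phospho-EGFR (Tyr1068), total EGFR and downstream phospho-proteins.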
# [20] = tested on: Epidermal growth factor receptor (Homo sapiens), P00533 [UNDEFINED MUTATION]; settings: PC-9, dose 500.0 nM, time 6-48 hrs, TDE = time-dependent effect
# [21] = tested on: Epidermal growth factor receptor (Homo sapiens), P00533 [UNDEFINED MUTATION]; settings: MGH121, dose 10-1000 nM
# PC-9 [22] = settings: Homo sapiens, dose 75.0 mg/kg, route po, time 15.0 day; remark: listed apart in the source
# PC-9 [23] = settings: Homo sapiens, dose 75.0 mg/kg, route po, time 15.0 day; remark: listed apart in the source
# PC-9 [24] = experiment: Inhibition of EGFR T790M/del19 mutant in human PC-9 cells assessed as reduction in Akt phosphorylation at 10 to 1000 nM by Western blotting analysis; type: cell-based; settings: dose 10-1000 nM
# BaF3 [25] = settings: Mus musculus, dose 30-1000 nM, time 6.0 hrs; remark: listed apart in the source
smiles,measurement,setting,value
COc1cc(N2CCC(N3CCN(C)CC3)CC2)ccc1Nc1ncc(Cl)c(Nc2ccccc2P(C)(C)=O)n1 [BRIGATINIB],Activity,[1],Non-Toxic
same,inhibition,BaF3 [2],Active
same,Activity,PC-9 [3],Active
same,inhibition,[4],Active
same,inhibition,BaF3 [5],Active
same,inhibition,BaF3 [6],Active
same,Activity,[7],Non-Toxic
same,inhibition,BaF3 [8],Dose-Dependent Effect
same,inhibition,PC-9 [9],Active
same,Activity,A549,Active
same,inhibition,BaF3 [10],Active
same,inhibition,BaF3 [11],Active
same,inhibition,[12],Active
same,inhibition,BaF3 [13],Active
same,Activity,[14],Non-Toxic
same,inhibition,[15],Active
same,inhibition,PC-9 [16],Active
same,inhibition,[17],Active
same,inhibition,BaF3 [18],Active
same,Activity,MGH121,Active
same,inhibition,BaF3 [19],Active
same,inhibition,[20],Tde
same,inhibition,[21],Active
same,inhibition,PC-9 [22],Active
same,inhibition,PC-9 [23],Active
same,inhibition,PC-9 [24],Active
same,inhibition,BaF3 [25],Active

# Reference: ChEMBL document CHEMBL5705906 (Nat Commun, 2017)
